Data as given in ChEMBL document CHEMBL4715736, “Identification of anticancer agents based on the thieno[2,3-b]pyridine and 1H-pyrazole molecular scaffolds” (2016).

What was measured:
Format in all cases: functional
[1] = tested on: CAKI-1; experiment: Growth inhibition of human CAKI-1 cells assessed as cell growth at 1 uM incubated for 48 hrs by sulforhodamine B assay relative to control; conditions: read-out: Activity
Summary of the method: (§1)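 NCI Developmental Therapeutics Program NCI60 panel. Compounds that were active in the 10 µM one-dose screen went on to dose–response testing. Growth at each concentration is expressed relative to untreated control (100%). GI50 (concentration giving 50% of maximal inhibition of proliferation) and TGI (concentration giving total growth inhibition) were derived from the curves.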

[2] = tested on: HOP-92; experiment: Growth inhibition of human HOP-92 cells incubated for 48 hrs by sulforhodamine B assay
Summary of the method: (§2)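 NCI60 panel at the NCI Developmental Therapeutics Program. Only compounds active in the 10 µM screen went to dose-response testing. GI50, the concentration giving 50% of maximal inhibition of proliferation, and TGI, the concentration giving total growth inhibition, were derived from the dose-response curves.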

[3] = tested on: HCT-15; experiment: Growth inhibition of human HCT-15 cells assessed as cell growth at 1 uM incubated for 48 hrs by sulforhodamine B assay relative to control; conditions: read-out: Activity
[4] = tested on: SK-OV-3; experiment: Growth inhibition of human SK-OV-3 cells incubated for 48 hrs by sulforhodamine B assay
Summary of the method: (§3)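 NCI DTP 60-line human tumour panel. Dose-response curves were run only for ligands active in the initial 10 µM screen. GI50 (concentration giving 50% of maximal inhibition of proliferation) and TGI (concentration giving total growth inhibition) were derived from these curves.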

[5] = tested on: SNB-75; experiment: Growth inhibition of human SNB-75 cells assessed as cell growth at 0.01 uM incubated for 48 hrs by sulforhodamine B assay relative to control; conditions: read-out: Activity
[6] = tested on: MDA-MB-468; experiment: Growth inhibition of human MDA-MB-468 cells assessed as cell growth at 100 uM incubated for 48 hrs by sulforhodamine B assay relative to control; conditions: read-out: Activity
[7] = tested on: SW-620; experiment: Growth inhibition of human SW-620 cells assessed as cell growth at 0.01 uM incubated for 48 hrs by sulforhodamine B assay relative to control; conditions: read-out: Activity
[8] = tested on: SNB-19; experiment: Growth inhibition of human SNB-19 cells assessed as cell growth at 0.1 uM incubated for 48 hrs by sulforhodamine B assay relative to control; conditions: read-out: Activity
[9] = tested on: SF-539; experiment: Growth inhibition of human SF-539 cells assessed as cell growth at 100 uM incubated for 48 hrs by sulforhodamine B assay relative to control; conditions: read-out: Activity
[10] = tested on: SK-MEL-28; experiment: Growth inhibition of human SK-MEL-28 cells assessed as cell growth at 0.01 uM incubated for 48 hrs by sulforhodamine B assay relative to control; conditions: read-out: Activity
[11] = tested on: A549; experiment: Growth inhibition of human A549/ATCC cells incubated for 48 hrs by sulforhodamine B assay; conditions: for CC50: read-out: LC50 (the source's name); summary of the method: as §1
[12] = tested on: SK-OV-3; experiment: Growth inhibition of human SK-OV-3 cells assessed as cell growth at 1 uM incubated for 48 hrs by sulforhodamine B assay relative to control; conditions: read-out: Activity
[13] = tested on: 786-0; experiment: Growth inhibition of human 786-0 cells assessed as cell growth at 0.1 uM incubated for 48 hrs by sulforhodamine B assay relative to control; conditions: read-out: Activity; summary of the method: as §1
[14] = tested on: KM12; experiment: Growth inhibition of human KM12 cells assessed as cell growth at 0.1 uM incubated for 48 hrs by sulforhodamine B assay relative to control; conditions: read-out: Activity
[15] = tested on: SF-268; experiment: Growth inhibition of human SF-268 cells assessed as cell growth at 1 uM incubated for 48 hrs by sulforhodamine B assay relative to control; conditions: read-out: Activity
[16] = tested on: RXF 393; experiment: Growth inhibition of human RXF 393 cells assessed as cell growth at 0.1 uM incubated for 48 hrs by sulforhodamine B assay relative to control; conditions: read-out: Activity
[17] = tested on: RPMI-8226; experiment: Growth inhibition of human RPMI-8226 cells assessed as cell growth at 100 uM incubated for 48 hrs by sulforhodamine B assay relative to control; conditions: read-out: Activity
[18] = tested on: SN12C; experiment: Growth inhibition of human SN12C cells incubated for 48 hrs by sulforhodamine B assay; conditions: for CC50: read-out: LC50 (the source's name); summary of the method: as §3
[19] = tested on: SF-295; experiment: Growth inhibition of human SF-295 cells assessed as cell growth at 100 uM incubated for 48 hrs by sulforhodamine B assay relative to control; conditions: read-out: Activity
[20] = tested on: HOP-62; experiment: Growth inhibition of human HOP-62 cells incubated for 48 hrs by sulforhodamine B assay; summary of the method: as §2
[21] = tested on: SW-620; experiment: Growth inhibition of human SW-620 cells incubated for 48 hrs by sulforhodamine B assay; summary of the method: as §3
[22] = tested on: RXF 393; experiment: Growth inhibition of human RXF 393 cells assessed as cell growth at 1 uM incubated for 48 hrs by sulforhodamine B assay relative to control; conditions: read-out: Activity
[23] = tested on: LOX IMVI; experiment: Growth inhibition of human LOX IMVI cells assessed as cell growth at 0.1 uM incubated for 48 hrs by sulforhodamine B assay relative to control; conditions: read-out: Activity
[24] = tested on: NCI-H522; experiment: Growth inhibition of human NCI-H522 cells assessed as cell growth at 0.1 uM incubated for 48 hrs by sulforhodamine B assay relative to control; conditions: read-out: Activity
[25] = tested on: RPMI-8226; experiment: Growth inhibition of human RPMI-8226 cells assessed as cell growth at 1 uM incubated for 48 hrs by sulforhodamine B assay relative to control; conditions: read-out: Activity
[26] = tested on: M14; experiment: Growth inhibition of human M14 cells assessed as cell growth at 0.01 uM incubated for 48 hrs by sulforhodamine B assay relative to control; conditions: read-out: Activity
[27] = tested on: HCT-15; experiment: Growth inhibition of human HCT-15 cells assessed as cell growth at 0.01 uM incubated for 48 hrs by sulforhodamine B assay relative to control; conditions: read-out: Activity
[28] = tested on: SR; experiment: Growth inhibition of human SR cells assessed as cell growth at 100 uM incubated for 48 hrs by sulforhodamine B assay relative to control; conditions: read-out: Activity
[29] = tested on: T47D; experiment: Growth inhibition of human T47D cells assessed as cell growth at 1 uM incubated for 48 hrs by sulforhodamine B assay relative to control; conditions: read-out: Activity
[30] = tested on: MDA-MB-468; experiment: Growth inhibition of human MDA-MB-468 cells assessed as cell growth at 1 uM incubated for 48 hrs by sulforhodamine B assay relative to control; conditions: read-out: Activity
[31] = tested on: TK-10; experiment: Growth inhibition of human TK-10 cells incubated for 48 hrs by sulforhodamine B assay; summary of the method: as §3
[32] = tested on: HT-29; experiment: Growth inhibition of human HT-29 cells assessed as cell growth at 0.1 uM incubated for 48 hrs by sulforhodamine B assay relative to control; conditions: read-out: Activity
[33] = tested on: UO-31; experiment: Growth inhibition of human UO-31 cells incubated for 48 hrs by sulforhodamine B assay; conditions: for CC50: read-out: LC50 (the source's name); summary of the method: as §3
[34] = tested on: NCI-H23; experiment: Growth inhibition of human NCI-H23 cells assessed as cell growth at 0.1 uM incubated for 48 hrs by sulforhodamine B assay relative to control; conditions: read-out: Activity
[35] = tested on: PC-3; experiment: Growth inhibition of human PC-3 cells assessed as cell growth at 0.1 uM incubated for 48 hrs by sulforhodamine B assay relative to control; conditions: read-out: Activity
[36] = read-out: LC50 (the source's name)

**Q.** For `CCc1ccccc1NC(=O)c1sc2nc3c(cc2c1N)C(=O)CCC3`, which growth at 1 µM [1] is on record?
**A.** 33%

**Q.** What about the LC50 (concentration killing 50% of the starting cells) [2] of the same compound?
**A.** > 100 µM

**Q.** What about the TGI [2] of the same compound?
**A.** ≥ 100 µM

**Q.** And the growth at 1 µM [3]?
**A.** 30%

**Q.** And the GI50 [4]?
**A.** 0.537 µM

**Q.** And the TGI [4]?
**A.** 75.7 µM

**Q.** What about the CC50 [4, 36] of the same compound?
**A.** > 100 µM

**Q.** And the growth at 0.01 µM [5]?
**A.** 73%

**Q.** What about the growth at 100 µM [6] of the same compound?
**A.** -8%

**Q.** What about the growth at 0.01 µM [7] of the same compound?
**A.** 96%

**Q.** And the growth at 0.1 µM [8]?
**A.** 88%

**Q.** And the growth at 100 µM [9]?
**A.** -34%

**Q.** What about the growth at 0.01 µM [10] of the same compound?
**A.** 88%

**Q.** And the GI50 [11]?
**A.** 0.595 µM

**Q.** And the TGI [11]?
**A.** > 100 µM

**Q.** What about the CC50 [11] of the same compound?
**A.** > 100 µM

**Q.** What about the growth at 1 µM [12] of the same compound?
**A.** 30%

**Q.** And the growth at 0.1 µM [13]?
**A.** 89%

**Q.** And the growth at 0.1 µM [14]?
**A.** 92%

**Q.** What about the growth at 1 µM [15] of the same compound?
**A.** 53%

**Q.** And the growth at 0.1 µM [16]?
**A.** 66%

**Q.** What about the growth at 100 µM [17] of the same compound?
**A.** -5%

**Q.** What about the GI50 [18] of the same compound?
**A.** 0.676 µM

**Q.** And the TGI [18]?
**A.** > 100 µM

**Q.** What about the CC50 [18] of the same compound?
**A.** > 100 µM

**Q.** What about the growth at 100 µM [19] of the same compound?
**A.** -2%

**Q.** And the GI50 [20]?
**A.** 0.445 µM

**Q.** And the LC50 [20]?
**A.** > 100 µM

**Q.** And the TGI [20]?
**A.** ≥ 100 µM

**Q.** What about the GI50 [21] of the same compound?
**A.** 0.322 µM

**Q.** And the LC50 (concentration killing 50% of cells) [21]?
**A.** > 100 µM

**Q.** And the TGI [21]?
**A.** > 100 µM

**Q.** And the growth at 1 µM [22]?
**A.** -8%

**Q.** What about the growth at 0.1 µM [23] of the same compound?
**A.** 95%

**Q.** What about the growth at 0.1 µM [24] of the same compound?
**A.** 88%

**Q.** And the growth at 1 µM [25]?
**A.** 41%

**Q.** What about the growth at 0.01 µM [26] of the same compound?
**A.** 90%

**Q.** What about the growth at 0.01 µM [27] of the same compound?
**A.** 93%

**Q.** What about the growth at 100 µM [28] of the same compound?
**A.** 2%

**Q.** And the growth at 1 µM [29]?
**A.** 20%

**Q.** And the growth at 1 µM [30]?
**A.** -4%

**Q.** What about the GI50 [31] of the same compound?
**A.** 23.2 µM

**Q.** And the TGI [31]?
**A.** > 100 µM

**Q.** And the CC50 [31, 36]?
**A.** > 100 µM

**Q.** And the growth at 0.1 µM [32]?
**A.** 100%

**Q.** What about the GI50 [33] of the same compound?
**A.** 14.8 µM

**Q.** And the TGI [33]?
**A.** > 100 µM

**Q.** And the CC50 [33]?
**A.** > 100 µM

**Q.** Which results are given for `CCc1cccc(C)c1NC(=O)c1sc2nc3c(cc2c1N)C(=O)CCC3`?
**A.** growth at 1 µM [1]: 31%; GI50 [2]: 0.446 µM; LC50 (concentration killing 50% of the starting cells) [2]: > 100 µM; TGI [2]: 70 µM; growth at 1 µM [3]: 29%; growth at 0.01 µM [5]: 73%; growth at 100 µM [6]: -18%; growth at 0.01 µM [7]: 97%; growth at 0.1 µM [8]: 91%; growth at 100 µM [9]: 2%; growth at 0.01 µM [10]: 90%; GI50 [11]: 0.593 µM; TGI [11]: > 100 µM; CC50 [11]: > 100 µM; growth at 0.1 µM [13]: 89%; growth at 0.1 µM [14]: 92%; growth at 1 µM [15]: 54%; growth at 0.1 µM [16]: 74%; growth at 0.1 µM [34]: 100%; growth at 100 µM [17]: -39%; GI50 [18]: 0.0104 µM; TGI [18]: > 100 µM; CC50 [18]: > 100 µM; growth at 100 µM [19]: 1%; GI50 [20]: 0.679 µM; LC50 [20]: > 100 µM; TGI [20]: > 100 µM; GI50 [21]: 0.359 µM; LC50 (concentration killing 50% of cells) [21]: > 100 µM; TGI [21]: > 100 µM; growth at 1 µM [22]: -12%; growth at 0.1 µM [23]: 93%; growth at 1 µM [25]: 44%; growth at 0.01 µM [26]: 96%; growth at 0.01 µM [27]: 93%; growth at 100 µM [28]: -18%; growth at 1 µM [29]: 28%; growth at 1 µM [30]: -8%; growth at 0.1 µM [35]: 87%; GI50 [33]: 0.0982 µM; TGI [33]: ≥ 100 µM; CC50 [33]: > 100 µM
